# Source: ChEMBL document CHEMBL1135939, “Studies on the synthesis and opioid agonistic activities of mitragynine-related indole alkaloids: discovery of opioid agonists structurally different from other opioid ligands” (J Med Chem, 2002)
# The source made the active and inactive calls. The rule behind the calls is not given here.
# Legend:
# [1] = organism: Cavia porcellus; assay: Relative potency expressed as the percentage of the pD2 value against that of morphine; type: functional
# [2] = organism: Cavia porcellus; assay: % maximum inhibition is elicited when the response reaches plateau, calculated regarding electrically induced contraction in guinea pig ileum as 100% (P < 0.001); type: functional
# Summary of the method: (§1)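 Ileum from male Dunkin-Hartley guinea pigs (300–400 g) in bath at 37 °C bubbled with 95% O2/5% CO2. Tissue suitability checked with acetylcholine 3 μM. Transmural stimulation at 0.2 Hz, 0.3 ms, supramaximal voltage, isotonic recording. Cumulative concentration–response curves over 100 pM–30 μM. Twitch height measured before and after drug. Mean ± SEM from five to six animals.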
# [3] = organism: Cavia porcellus; assay: Relative inhibitory activity expressed as the percentage of the maximum inhibition by the compound against that of morphine; type: functional
# [4] = organism: Cavia porcellus; assay: activity evaluated by its ability to inhibit the electrically induced twitch contraction in guinea pig ileum, which is reversed by naloxone (300 nM); type: functional; summary of the method: as §1
# [5] = target: Mu-type opioid receptor (Cavia porcellus) (UniProt P97266); assay: Relative affinity evaluated for Opioid receptor mu 1
# Sequence of Mu-type opioid receptor (Cavia porcellus) (P97266 whole entry): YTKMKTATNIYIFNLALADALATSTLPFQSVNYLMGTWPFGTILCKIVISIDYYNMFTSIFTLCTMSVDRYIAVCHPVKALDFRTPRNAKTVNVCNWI
# Summary of the method: (§2)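 From displacement Ki values in guinea pig brain membranes for μ ([3H]DAMGO), δ ([3H]DPDPE) and κ ([3H]U-69593) sites. Ka = 1/Ki. Relative affinity (%) = Ka for the subtype / (Kaμ + Kaδ + Kaκ).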
# [6] = organism: Cavia porcellus; assay: activity evaluated by its ability to inhibit the electrically induced twitch contraction in guinea pig ileum, which is reversed by naloxone (300 nM) (P < 0.001); type: functional; summary of the method: as §1
# [7] = tested on: Delta-type opioid receptor; assay: Relative affinity evaluated for Opioid receptor delta 1; settings: Cavia porcellus; summary of the method: as §2
# [8] = target: Mu-type opioid receptor (Cavia porcellus, UniProt P97266); assay: Binding affinity using guinea pig brain membrane preparations, towards Opioid receptor mu 1 using [3H]- DAMGO as radioligand
# Sequence of Mu-type opioid receptor (P97266 whole entry): as above
# Summary of the method: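 Guinea pig whole-brain (minus cerebellum) membranes in 50 mM Tris-HCl pH 7.4 with 1 nM radioligand. [3H]DPDPE incubated 2 h and [3H]DAMGO 1.5 h, both at 25 °C. Nonspecific binding defined with 1 μM naltrindole (DPDPE) or 1 μM DAMGO (DAMGO). GF/B filtration, scintillation counting. 6–9 inhibitor concentrations; Ki by Cheng–Prusoff, given as pKi. 3–5 curves, each in triplicate.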
# [9] = organism: Cavia porcellus; assay: % maximum inhibition is elicited when the response reaches plateau, calculated regarding electrically induced contraction in guinea pig ileum as 100%; type: functional; summary of the method: as §1
# [10] = target: Kappa-type opioid receptor (Cavia porcellus, UniProt P41144); assay: Binding affinity using guinea pig brain membrane preparations, towards Opioid receptor kappa 1 using [3H]- U-69,593 as radioligand
# Sequence of Kappa-type opioid receptor (P41144 whole entry): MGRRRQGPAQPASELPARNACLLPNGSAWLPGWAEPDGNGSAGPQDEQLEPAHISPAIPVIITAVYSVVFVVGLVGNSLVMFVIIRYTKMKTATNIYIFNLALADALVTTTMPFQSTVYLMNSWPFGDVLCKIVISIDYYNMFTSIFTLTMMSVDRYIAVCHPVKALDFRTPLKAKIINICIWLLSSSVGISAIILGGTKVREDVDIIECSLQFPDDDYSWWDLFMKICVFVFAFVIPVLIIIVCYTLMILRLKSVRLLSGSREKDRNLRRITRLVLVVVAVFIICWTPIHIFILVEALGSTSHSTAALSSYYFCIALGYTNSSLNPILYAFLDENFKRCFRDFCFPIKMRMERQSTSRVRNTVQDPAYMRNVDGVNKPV
# [11] = organism: Cavia porcellus; assay: % inhibition of twitch contraction at 0.1 uM in electrically stimulated guinea pig ileum preparation; type: functional; summary of the method: as §1
# [12] = organism: Cavia porcellus; assay: % maximum inhibition is elicited when the response reaches plateau, calculated regarding electrically induced contraction in guinea pig ileum as 100%(P < 0.01); type: functional; summary of the method: as §1
# [13] = organism: Cavia porcellus; assay: activity evaluated by its ability to inhibit the electrically induced twitch contraction in guinea pig ileum, which is reversed by naloxone (300 nM)(P < 0.001); type: functional; summary of the method: as §1
# [14] = organism: Cavia porcellus; assay: % inhibition of twitch contraction in electrically stimulated guinea pig ileum preparation; type: functional; summary of the method: as §1
# [15] = organism: Cavia porcellus; assay: activity evaluated by its ability to inhibit the electrically induced twitch contraction in guinea pig ileum, which is reversed by naloxone (300 nM); no effect; type: functional; summary of the method: as §1
# [16] = organism: Cavia porcellus; assay: % maximum inhibition is elicited when the response reaches plateau, calculated regarding electrically induced contraction in guinea pig ileum as 100%; no effect; type: functional; summary of the method: as §1
# [17] = organism: Cavia porcellus; assay: Relative potency expressed as the percentage of the pD2 value against that of morphine; no effect; type: functional
# [18] = organism: Cavia porcellus; assay: Relative inhibitory activity expressed as the percentage of the maximum inhibition by the compound against that of morphine; no effect; type: functional
# [19] = organism: Cavia porcellus; assay: Relative inhibitory activity expressed as the percentage of the maximum inhibition by the compound against that of morphine; non specific; type: functional
# [20] = organism: Cavia porcellus; assay: % maximum inhibition is elicited when the response reaches plateau, calculated regarding electrically induced contraction in guinea pig ileum as 100%; non specific; type: functional; summary of the method: as §1
# [21] = organism: Cavia porcellus; assay: activity evaluated by its ability to inhibit the electrically induced twitch contraction in guinea pig ileum, which is reversed by naloxone (300 nM); non specific; type: functional; summary of the method: as §1
# [22] = organism: Cavia porcellus; assay: Relative potency expressed as the percentage of the pD2 value against that of morphine; non specific; type: functional
# [23] = organism: Cavia porcellus; assay: % inhibition of twitch contraction at 3 uM in electrically stimulated guinea pig ileum preparation by; type: functional; summary of the method: as §1
# [24] = organism: Cavia porcellus; assay: activity evaluated by its ability to inhibit the electrically induced twitch contraction in guinea pig ileum, which is reversed by naloxone (300 nM)(P < 0.01); type: functional; summary of the method: as §1
# [25] = organism: Cavia porcellus; assay: % maximum inhibition is elicited when the response reaches plateau, calculated regarding electrically induced contraction in guinea pig ileum as 100%(P < 0.001); type: functional; summary of the method: as §1
# [26] = organism: Cavia porcellus; assay: Effect of Corynantheidine (1 uM) on twitch contraction inhibited by morphine (1 uM) in guinea pig (P<0.05); type: functional
# [27] = organism: Cavia porcellus; assay: Effect of Corynantheidine (10 uM) on twitch contraction inhibited by Atropine (0.1 uM) in guinea pig; type: functional
# [28] = organism: Cavia porcellus; assay: Effect of Corynantheidine (1 uM) on twitch contraction inhibited by Verapamil (3 uM) in guinea pig; type: functional
# [29] = organism: Cavia porcellus; assay: Effect of Corynantheidine (10 uM) on twitch contraction inhibited by morphine (1 uM) in guinea pig (P<0.001); type: functional
# [30] = organism: Cavia porcellus; assay: Effect of Corynantheidine (1 uM) on twitch contraction inhibited by Atropine (0.1 uM) in guinea pig; type: functional
# [31] = organism: Cavia porcellus; assay: Effect of Corynantheidine (10 uM) on twitch contraction inhibited by Verapamil (3 uM) in guinea pig; type: functional
# [32] = organism: Cavia porcellus; assay: % maximum inhibition is elicited when the response reaches plateau, calculated regarding electrically induced contraction in guinea pig ileum as 100% (P<0.001); type: functional; summary of the method: as §1
smiles,measurement,setting,value
CC[C@@H]1CN2CCc3c([nH]c4cccc(OC(C)=O)c34)[C@@H]2C[C@@H]1/C(=C\OC)C(=O)OC,Relative potency,[1],2%
same,Inhibition,[2],33.2%
same,Inhibition,[3],38%
same,pD2,[4],5.39
CC[C@@H]1CN2CC[C@@]3(O)C(=Nc4cccc(OC)c43)[C@@H]2C[C@@H]1/C(=C\OC)C(=O)OC,Relative potency,[1],1071%
same,Relative affinity,[5],83.3%
same,pD2,[6],8.2
same,Relative affinity,[7],6.6%
same,Inhibition,[3],99%
same,Ki,[8],13.5 nM
same,Inhibition,[9],86.3%
same,Ki,[10],123 nM
CC[C@@H]1CN2CCc3c([nH]c4cccc(O)c34)[C@@H]2C[C@@H]1/C(=C\OC)C(=O)OC,Relative potency,[1],41%
same,Relative affinity,[5],99.6%
same,Inhibition,[2],49.4%
same,Relative affinity,[7],< 0.1%
same,Inhibition,[3],57%
same,Ki,[8],12 nM
same,pD2,[4],6.78
same,Ki,[10],2950 nM
CN1[C@@H]2CC[C@H]1C[C@@H](OC(=O)C(CO)c1ccccc1)C2 (stereo partly specified) [ATROPINE],Contraction,[11],3.9%
CC[C@@H]1CN2CC[C@@]3(OC)C(=Nc4cccc(OC)c43)[C@@H]2C[C@@H]1/C(=C\OC)C(=O)OC,Relative potency,[1],19%
same,Inhibition,[12],60.9%
same,pD2,[13],6.45
same,Inhibition,[3],70%
CN1CC[C@]23c4c5ccc(O)c4O[C@H]2[C@@H](O)C=C[C@H]3[C@H]1C5 [MORPHINE],Contraction,[14],27.4%
same,Inhibition,[3],100%
same,Inhibition,[9],87.2%
CC[C@@H]1CN2CC3=C(O)C4C(OC)=CC=CC4N=C3[C@@H]2C[C@@H]1/C(=C\OC)C(=O)OC (stereo partly specified),Relative potency,[1],34%
same,pD2,[13],6.7
same,Inhibition,[3],85%
same,Inhibition,[9],74.1%
CC[C@@H]1CN2CCc3c([nH]c4cccc(OCOC)c34)[C@@H]2C[C@@H]1/C(=C\OC)C(=O)OC,NE,[15],inactive
same,NE,[16],inactive
same,NE,[17],inactive
same,NE,[18],inactive
CC[C@@H]1C[N+]2([O-])CCc3c([nH]c4cccc(OC)c34)[C@@H]2C[C@@H]1/C(=C\OC)C(=O)OC (stereo partly specified),Inhibition,[9],-123.5%
CC[C@@H]1CN2CC[C@]3(Nc4cccc(OC)c4C3=O)[C@@H]2C[C@@H]1/C(=C\OC)C(=O)OC,Relative potency,[1],3467%
same,Relative affinity,[5],97.1%
same,pD2,[6],8.71
same,Relative affinity,[7],2.8%
same,Inhibition,[3],96%
same,Ki,[8],0.0871 nM
same,Inhibition,[9],83.5%
same,Ki,[10],79.4 nM
CC[C@@H]1CN2CCc3c([nH]c4cccc(OC(C)C)c34)[C@@H]2C[C@@H]1/C(=C\OC)C(=O)OC,NS,[19],non specific
same,NS,[20],non specific
same,NS,[21],non specific
same,NS,[22],non specific
COc1ccc(CCN(C)CCCC(C#N)(c2ccc(OC)c(OC)c2)C(C)C)cc1OC (stereo unspecified),Contraction,[23],6.8%
CCOc1cccc2[nH]c3c(c12)CCN1C[C@@H](CC)[C@@H](/C(=C\OC)C(=O)OC)C[C@@H]31,NS,[19],non specific
same,NS,[20],non specific
same,NS,[21],non specific
same,NS,[22],non specific
CC[C@@H]1CN2CC[C@@]3(OC(C)=O)C(=Nc4cccc(OC)c43)[C@@H]2C[C@@H]1/C(=C\OC)C(=O)OC,Relative potency,[1],21%
same,Inhibition,[2],13.4%
same,pD2,[24],6.5
same,Inhibition,[3],15%
CC[C@@H]1CN2CCc3c([nH]c4cccc(OC)c34)[C@H]2C[C@@H]1/C(=C/OC)C(=O)OC,Relative potency,[1],2%
same,pD2,[13],5.4
same,Inhibition,[3],101%
same,Inhibition,[9],85.9%
CCO[C@]12CCN3C[C@@H](CC)[C@@H](/C(=C\OC)C(=O)OC)C[C@H]3C1=Nc1cccc(OC)c12,Relative potency,[1],1%
same,pD2,[13],5.29
same,Inhibition,[3],26%
same,Inhibition,[25],22.9%
CC[C@@H]1CN2CCc3c([nH]c4cccc(OC)c34)[C@@H]2C[C@@H]1/C(=C\OC)C(=O)OC,Relative potency,[1],26%
same,Relative affinity,[5],88.7%
same,Relative affinity,[7],10.7%
same,pD2,[24],6.59
same,Inhibition,[3],95%
same,Ki,[8],7.24 nM
same,Inhibition,[9],83.1%
same,Ki,[10],1100 nM
CC[C@@H]1CN2CCc3c([nH]c4ccccc34)[C@@H]2C[C@@H]1/C(=C\OC)C(=O)OC [CORYNANRHEIDINE],Relative affinity,[5],95.8%
same,Contraction,[26],43%
same,Contraction,[27],6.3%
same,Relative affinity,[7],1%
same,Contraction,[28],7%
same,Inhibition,[3],-21%
same,Ki,[8],72.4 nM
same,Contraction,[29],109.2%
same,Contraction,[30],5.7%
same,Contraction,[31],13.2%
same,Inhibition,[32],-18.1%
same,Ki,[10],2570 nM
